Compound activity: PubChem, The Scripps Research Institute Molecular Screening Center
Fh CTSL1 inh – Fasciola hepatica cathepsin L1 inhibitors, primary screen, counter-screen for PFM18AAP inhibitor project, biochemical, QFRET, fluorogenic peptide substrate | recombinant F. hepatica cathepsin L1, Z-Leu-Arg-MCA fluorescence | AID 1906, 2009 | inhibition, % at 5.96 µM | actives 0.49% (n = 300,000);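 active = inhibition above the mean of all tested compounds plus 3 SD, set per screening campaign, cut at about 17% in these data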;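 also: 0% = plate median of test compound wells and 100% = 1 µM Z-Phe-Ala-diazomethylketone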
TDP2 absorb – human TDP2 enzyme inhibitors, primary screen, biochemical, epi absorbance, recombinant enzyme. inhibition, % at 12.8 µM. actives 0.34% (n = 370,000). T5PNP hydrolysis, p-nitrophenol absorbance 415 nm. Tyrosyl-DNA phosphodiesterase 2 (Homo sapiens), O95551;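 active = inhibition above the mean of all tested compounds plus 3 SD, set per campaign, cut at about 25% in these data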;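 also: 0% = DMSO with enzyme and 100% = buffer with substrate but no TDP2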
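test system = human TDP2 enzyme | input = TDP2 enzyme at 120 nM final | medium = 50 mM Tris-HCl pH 7.5 with Mg2+, KCl, DTT, BSA | also added = T5PNP substrate, 5 mM | times = 2 h at 37 °C | technique = epi absorbance | benchmarks = high control without enzyme, low control DMSO plus TDP2 | replication = each compound tested once, singlicate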
PAD4 inh – human PAD4 inhibitors, primary screen, biochemical, fluorescence polarization, 1536-well format. inhibition, % at 6.36 µM. recombinant PAD4, RCA probe fluorescence polarization. Protein-arginine deiminase type-4 (Homo sapiens), Q9UM07. actives 0.41% (n = 330,000);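 active = percent inhibition above a cutoff equal to the mean of all tested compounds plus 3 SD, cut at about 15% in these data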;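 also: 0% = PAD4 with RCA probe and DMSO and 100% = probe without PAD4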
Target sequence (Q9UM07 whole entry, looked up): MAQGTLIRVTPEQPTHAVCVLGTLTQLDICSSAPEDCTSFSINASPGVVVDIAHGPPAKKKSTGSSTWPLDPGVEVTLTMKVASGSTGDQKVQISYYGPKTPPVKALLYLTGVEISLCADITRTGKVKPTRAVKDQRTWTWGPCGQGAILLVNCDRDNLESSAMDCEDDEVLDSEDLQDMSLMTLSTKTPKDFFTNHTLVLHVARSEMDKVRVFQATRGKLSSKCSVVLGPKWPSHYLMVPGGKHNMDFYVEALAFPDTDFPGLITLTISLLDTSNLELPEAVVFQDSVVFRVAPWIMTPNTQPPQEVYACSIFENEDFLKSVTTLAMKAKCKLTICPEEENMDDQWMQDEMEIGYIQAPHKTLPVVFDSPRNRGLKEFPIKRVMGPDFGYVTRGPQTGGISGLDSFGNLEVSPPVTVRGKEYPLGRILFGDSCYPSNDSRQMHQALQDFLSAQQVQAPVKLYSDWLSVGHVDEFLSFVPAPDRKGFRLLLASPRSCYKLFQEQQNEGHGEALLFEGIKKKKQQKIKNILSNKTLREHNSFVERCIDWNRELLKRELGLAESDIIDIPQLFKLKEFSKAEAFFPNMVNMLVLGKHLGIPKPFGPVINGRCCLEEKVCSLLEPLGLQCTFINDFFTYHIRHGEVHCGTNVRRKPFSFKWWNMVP
PRMT1 inh – PRMT1 methyltransferase inhibitors, primary screen, biochemical, fluorescence polarization | Protein arginine N-methyltransferase 1 (Homo sapiens), Q99873 | recombinant PRMT1, activity-based probe fluorescence polarization | inhibition, % at 2.79 µM | actives 1.3% (n = 370,000);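 active = inhibition above about 21% made by adding two undisclosed values, limit read from the data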
GSTO1 counter – inhibitors of recombinant GSTO1, primary screen, counter-screen for RBBP9 inhibitor project, biochemical, fluorescence polarization; activity-based probe fluorescence polarization; inhibition, % at 5.96 µM; actives 1.1% (n = 300,000);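 active = inhibition above the campaign mean inhibition plus 3 SD, cut at about 35% in these data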;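 also: 0% = GSTO1-1 with DMSO and 100% = wells lacking GSTO1-1 enzyme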
* = called active by the depositor. The list is not random: actives were taken first. Their share in the collection is about 2.5%.

Screening O=C(O)Cc1c[nH]c2ccccc12 returned Fh CTSL1 inh 4.5, TDP2 absorb -2.3, PAD4 inh -2.1, PRMT1 inh -3.1 and GSTO1 counter 1.6.
`Cc1cc(C(=O)CSc2nc(N)cc(=O)[nH]2)c(C)n1CCc1ccc(F)cc1` gave Fh CTSL1 inh 6.2, TDP2 absorb 0.6, PAD4 inh 31.8*, PRMT1 inh 2.6 and GSTO1 counter -0.7.
For Cc1cccc(OCC(=O)Oc2ccc(Cl)cc2)c1 the results were Fh CTSL1 inh -5.4, TDP2 absorb 1.9, PAD4 inh 1.9, PRMT1 inh 1.5 and GSTO1 counter -6.6.
For CCOc1ccc(NC(=O)C(c2ccccn2)N(C(=O)CCl)c2ccc(OC)cc2)cc1 (stereo unspecified) the results were Fh CTSL1 inh 0.2, TDP2 absorb 0.5, PAD4 inh -9.3, PRMT1 inh 15.4 and GSTO1 counter 35.6*.
Cc1ccc(NS(=O)(=O)c2cc(C(=O)NCc3ccncc3)ccc2C)cc1 was read as TDP2 absorb 1.9 and PRMT1 inh -1.4.
For O=C(CCl)N=c1sccn1Cc1ccccc1Cl the results were Fh CTSL1 inh 4.7, TDP2 absorb 1.2, PAD4 inh -40.2, PRMT1 inh -1.4 and GSTO1 counter 102.0*.
Screening CC1CCC2(CCC(=O)N2CCCOC(=O)NC(C)(C)C)CC1 (stereo unspecified) returned TDP2 absorb 1.5 and PRMT1 inh 1.8.
`CCc1ccc(C(=O)NC(=S)Nc2ccc(N3CCOCC3)cc2)cc1` gave Fh CTSL1 inh 2.6, TDP2 absorb 3.0, PAD4 inh -2.9, PRMT1 inh 5.8 and GSTO1 counter -1.6.
Screening Cc1ccc(C2NC(=O)c3c(sc(C)c3C)N2)c(O)c1 (stereo unspecified) returned Fh CTSL1 inh 0.8, TDP2 absorb 8.1, PAD4 inh -2.6, PRMT1 inh 14.9 and GSTO1 counter 8.3.
Screening CC1=NN(C(C#N)c2ccccc2)C(c2ccccc2)C1 (stereo unspecified) returned Fh CTSL1 inh 18.5*, TDP2 absorb -2.3, PAD4 inh -2.8, PRMT1 inh -1.1 and GSTO1 counter 5.9.
`OCC#Cc1ncc(C(F)(F)F)cc1Cl` gave Fh CTSL1 inh 0.4, TDP2 absorb 6.3, PAD4 inh -1.9, PRMT1 inh 0.7 and GSTO1 counter 83.4*.
`Cc1ccc(/C=N/NC(=O)C(C)NC(=O)c2ccccc2)cc1` (stereo unspecified) gave Fh CTSL1 inh 1.7, TDP2 absorb -4.9, PAD4 inh 4.7, PRMT1 inh -2.2 and GSTO1 counter -0.1.
Screening O=C(O)C1CSC(c2ccc3c(c2)OCO3)N1 (stereo unspecified) returned Fh CTSL1 inh 6.9, TDP2 absorb -14.9, PAD4 inh 2.3, PRMT1 inh 27.3* and GSTO1 counter -0.9.
For CC1(C)CC(=O)C(CSC(=O)c2ccccc2)C(=O)C1 the results were TDP2 absorb -6.2 and PRMT1 inh 24.1*.
`CCCCCN1CCCCC(NC(=O)Cc2ccccc2)C1=O` (stereo unspecified) gave TDP2 absorb 4.6 and PRMT1 inh -1.3.
Screening COC/C=C/C1=CC2=CC(=O)C(C)(OC(=O)c3cnc4ccccc4n3)C(=O)C2=CO1 (stereo unspecified) returned Fh CTSL1 inh 10.3, PAD4 inh 49.8* and GSTO1 counter 56.4*.
For COc1ccc(CCNC(=O)/C=C/c2ccco2)cc1OC the results were Fh CTSL1 inh 8.2, TDP2 absorb 4.5, PAD4 inh 1.5, PRMT1 inh 22.6* and GSTO1 counter 8.4.
Screening COc1ccc(OC)c2sc(N(CCCN(C)C)C(=O)CCS(=O)(=O)c3ccccc3)nc12 returned Fh CTSL1 inh 37.2*, TDP2 absorb 1.4, PAD4 inh 0.9, PRMT1 inh 10.7 and GSTO1 counter 9.0.
For c1ccc(Cc2nnc3sc(-c4cccnc4)nn23)cc1 the results were Fh CTSL1 inh 22.3*, TDP2 absorb 6.1, PAD4 inh 1.2, PRMT1 inh 5.6 and GSTO1 counter -3.2.
`O=CN1CCN(C(=O)c2ccc(-c3nc4ccccc4s3)s2)CC1` gave Fh CTSL1 inh 25.9*, TDP2 absorb -1.1, PAD4 inh -0.2, PRMT1 inh -2.5 and GSTO1 counter 2.8.
For O=C1C2C3C=CC(CC3)C2C(=O)N1c1ccccc1[N+](=O)[O-] (stereo unspecified) the results were Fh CTSL1 inh 18.7*, TDP2 absorb 1.5, PAD4 inh -1.6, PRMT1 inh 5.6 and GSTO1 counter 14.6.
COc1ccc(S(=O)(=O)Nc2cc(Sc3ncn[nH]3)c(O)cc2C)cc1 was read as TDP2 absorb -11.2, PAD4 inh -3.2 and PRMT1 inh -2.9.
O=S1(=O)c2ccc(N3CCC[C@H]3CO)cc2OCCCN1C1CC1 was read as TDP2 absorb 2.0 and PRMT1 inh -4.5.
`CC(C)CSc1nnc(-c2ccco2)n1C` gave TDP2 absorb -4.2 and PRMT1 inh -5.7.
Screening COc1ccc(C(=O)OCC(=O)c2ccc(C3CCCCC3)cc2)cc1 returned Fh CTSL1 inh -0.3, TDP2 absorb 8.8, PAD4 inh 1.9, PRMT1 inh -0.4 and GSTO1 counter 0.0.
For Cc1ccc(NC(=O)Nc2cc(S(=O)(=O)N(C)C)ccc2C)cc1 the results were Fh CTSL1 inh 17.8*, TDP2 absorb 6.0, PAD4 inh -2.6, PRMT1 inh -2.5 and GSTO1 counter 0.3.
Screening N=c1cc(C2(O)CCCCC2)n2c(nc3ccccc32)s1 returned Fh CTSL1 inh -0.4, TDP2 absorb 0.2, PAD4 inh -5.4, PRMT1 inh 24.6* and GSTO1 counter -2.1.
Screening CN(C)c1ccc(/C=N/N=C2/NC(=O)/C(=C/c3ccc([N+](=O)[O-])cc3)S2)cc1 returned Fh CTSL1 inh 3.6, TDP2 absorb -5.7, PAD4 inh -0.1, PRMT1 inh 0.3 and GSTO1 counter 49.3*.
`N/C(=N\OS(=O)(=O)c1ccccc1)c1ccncc1` gave Fh CTSL1 inh 33.1*, TDP2 absorb -1.9, PAD4 inh 5.5, PRMT1 inh -1.3 and GSTO1 counter -0.1.
COC(=O)c1cc(C)sc1NC(=O)CSc1ncccn1 was read as Fh CTSL1 inh -5.2, TDP2 absorb -4.8, PAD4 inh 1.7, PRMT1 inh 22.2* and GSTO1 counter 10.9.
`N#Cc1nc(N2CCCC2)nc(N2CCCC2)n1` gave Fh CTSL1 inh 56.0*, TDP2 absorb -3.6, PAD4 inh 13.3, PRMT1 inh -0.9 and GSTO1 counter -3.7.
Screening O=c1cc(O)n(C2CCCCCC2)c(=O)[nH]1 returned Fh CTSL1 inh -8.9, TDP2 absorb -6.2, PAD4 inh -1.3, PRMT1 inh 24.1* and GSTO1 counter 36.3*.
